From ChEMBL document CHEMBL5506013, “Mitochondria-Selective Dicationic Small-Molecule Ligand Targeting G-Quadruplex Structures for Human Colorectal Cancer Therapy” (J Med Chem, 2024)
Calls of active or inactive are those of the source. The calls are words filed in the database; no cut-off is given here.

Experiments:
[1] = Drug localization in endoplasmic reticulum of living human HCT-116 cells assessed as colocalization at 4 uM incubated for 1 hr by ER-tracker blue staining based analysis; type: ADME, subcellular; details: hct-116, 1 h
Procedure, shortened: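 Live HCT116 cells co-stained with ligand and ER-Tracker Blue. Colocalization assessed by confocal imaging.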

HCT-116 [2] = test: Downregulation of ND1 gene expression in human HCT-116 cells at 0 to 4 uM measured after 48 hrs by q-PCR analysis; type: functional, cell-based; details: dose 0-4 µM
HCT-116 [3] = test: Downregulation of ND2 mRNA level in human HCT-116 cells at 0 to 4 uM measured after 48 hrs by qRT-PCR analysis; type: functional, cell-based; details: dose 0-4 µM
HCT-116 [4] = test: Downregulation of ATP8 mRNA level in human HCT-116 cells at 0 to 4 uM measured after 48 hrs by qRT-PCR analysis; type: functional, cell-based; details: dose 0-4 µM
HCT-116 [5] = test: Downregulation of ND3 protein level in human HCT-116 cells at upto 4 uM incubated for 48 hrs by Western blot analysis; type: functional, cell-based
HCT-116 [6] = test: Downregulation of mitochondrial respiratory chain complex II level in human HCT-116 cells at upto 4 uM measured after 48 hrs by Western blot analysis; type: functional, cell-based
HCT-116 [7] = test: Downregulation of mitochondrial respiratory chain complex III level in human HCT-116 cells at upto 4 uM measured after 48 hrs by Western blot analysis; type: functional, cell-based
HCT-116 [8] = test: Induction of mitochondrial dysfunction in human HCT-116 cells assessed as decrease in extracellular acidification rate at upto 4 uM incubated for 3 hrs by Seahorse XFe24 analyzer; type: functional, cell-based
Procedure, shortened: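 Seahorse Mito-stress and glycolysis stress tests on HCT116 cells treated with ligand for 3 h. Oxygen consumption rate and extracellular acidification rate recorded.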

Quadruplex DNA [9] = test: Binding affinity to mito 81 G4 DNA (unknown origin) assessed as increase in fluorescence intensity by fluorescence spectrophotometric analysis; type: nucleic-acid assay
Procedure, shortened: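 Fluorescence titration in buffer. Ligand at 5 uM mixed with 20 uM pre-annealed DNA (95 °C for 10 min, slow cooling). Emission collected at 550-800 nm and monitored at 650 nm. Result reported as fold enhancement F/F0 over ligand alone.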

DNA = test: Binding affinity to SS19 DNA (non-G4 DNA) (unknown origin) assessed as increase in fluorescence intensity by fluorescence spectrophotometric analysis; type: nucleic-acid assay
Procedure, shortened: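 Oligonucleotides were pre-annealed at 95 °C for 10 min, then cooled slowly. Ligand (5 uM) was mixed with 20 uM DNA in buffer. Emission was collected over 550–800 nm, and enhancement was taken at 650 nm as F/F0.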

Quadruplex DNA [10] = test: Binding affinity to Mito 78 G4 DNA (unknown origin) assessed as increase in CD signal at 5 uM at 290 nMby circular dichroism spectroscopic analysis; type: nucleic-acid assay
Quadruplex DNA [11] = test: Binding affinity to Mito 55 G4 DNA (unknown origin) assessed as change in melting temperature at 5 uM by circular dichroism spectroscopic analysis; type: nucleic-acid assay
Quadruplex DNA [12] = test: Binding affinity to Mito 0.5-15 G4 DNA (unknown origin) assessed as change in melting temperature at 5 uM by circular dichroism spectroscopic analysis; type: nucleic-acid assay
Quadruplex DNA [13] = test: Binding affinity to Mito 81 G4 DNA (unknown origin) assessed as change in melting temperature at 5 uM by circular dichroism spectroscopic analysis; type: nucleic-acid assay
[14] = Drug localization in nucleus of human HCT-116 cells at 4 uM measured upto 12 hrs by hoechst33342 staining based live cell imaging analysis; type: ADME, subcellular; details: hct-116, 12 h
[15] = Drug localization in human HCT-116 cells by measuring red foci at 4 uM incubated for 1 hr in presence of MitoPDS by hoechst33342 staining based analysis; type: ADME, cell-based; details: hct-116, 1 h
Procedure, shortened: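 Pretreatment of live HCT116 cells: FCCP 1 uM for 20 min, cyclosporin A 1 uM for 24 h, DMOG 100 uM for 24 h, or MitoPDS at several concentrations for 3 h (applied after dye loading). Cells loaded with ligand 4 uM (excitation 488 nm) for 1 h and Hoechst33342 1 uM for 30 min. Red foci counted by confocal imaging in 100 cells. Mean ± SEM, t test.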

HCT-116 [16] = test: Induction of cell cycle arrest in human HCT-116 cells assessed as accumulation of cells at G0/G1 phase at 1 to 4 uM measured after 72 hrs by PI staining based flow cytometry analysis (reference value: 50.66%); type: functional; details: dose 1-4 µM
Procedure, shortened: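 HCT116 cells treated at 0-4 uM for 72 h. Cell-cycle distribution measured by flow cytometry and G0/G1 percentage recorded.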

HCT-116 [17] = test: Upregulation of p53 level in human HCT-116 cells at upto 4 uM measured after 72 hrs by Western blot analysis; type: functional, cell-based
HCT-116 [18] = test: Inhibition of cell migration in human HCT-116 cells at upto 4 uM measured after 72 hrs by transwell assay relative to control; type: functional; details: up to 4 µM
Procedure, shortened: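 Transwell migration of HCT116 cells treated for 72 h at 0, 1, 2 or 4 uM, imaged at 100x and quantified; mean ± SD.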

[19] = Toxicity in BALB/c nude mouse assessed as change in body weight at 5 mg/kg, iv administered every two days for 16 days; type: organism-based; details: in vivo, 384 h, time 16 day
Procedure, shortened: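 Male Balb/c nude mice bearing HCT116 xenografts, 6 per group, given PBS or ligand 5 mg/kg intravenously every two days. Body weight tracked over 16 days.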

HCT-116 [20] = test: Antitumor activity against human HCT-116 cells xenografted in Balb/c nude mouse model assessed as inhibition of tumor cell proliferation at 5 mg/kg, iv administered every two days for 16 days by Ki67 staining based analysis; type: functional, organism-based; details: time 16.0 day
Procedure, shortened: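 Tumours came from HCT116-xenografted male Balb/c nude mice given 5 mg/kg i.v. every two days, or PBS, for 16 days. Tumour tissue sections were stained by TUNEL for apoptosis and by Ki67 immunofluorescence for proliferation, then compared with the control group.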

[21] = Toxicity in BALB/c nude mouse assessed as effect on liver at 5 mg/kg, iv measured after 16 hrs post injection by H and E staining based analysis; type: organism-based; details: in vivo
[22] = Toxicity in BALB/c nude mouse assessed as change in red blood cell count at 5 mg/kg, iv administered every two days for 16 days; type: organism-based; details: in vivo, 384 h, time 16 day
Procedure, shortened: (§1)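 HCT116 xenograft-bearing male Balb/c nude mice (6/group) dosed iv at 5 mg/kg every two days or with PBS. Whole blood collected at sacrifice on day 16 for hematology parameters.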

[23] = Toxicity in BALB/c nude mouse assessed as change in mean red blood cell hemoglobin content at 5 mg/kg, iv administered every two days for 16 days; type: organism-based; details: in vivo, 384 h, time 16 day; procedure, shortened: as §1
[24] = Toxicity in BALB/c nude mouse assessed as effect on heart at 5 mg/kg, iv measured after 16 hrs post injection by H and E staining based analysis; type: organism-based; details: in vivo
[25] = Toxicity in BALB/c nude mouse assessed as effect on lung at 5 mg/kg, iv measured after 16 hrs post injection by H and E staining based analysis; type: organism-based; details: in vivo
[26] = Drug localization in human HCT-116 cells transfected with Cy5-HP19 non G4 DNA at 4 uM incubated for 1 hr by hoechst33342 staining based analysis; type: ADME, cell-based; details: hct-116, 1 h
Procedure, shortened: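 HCT116 cells transfected with Cy5-labelled DNA (excitation 635 nm) for 24 h. Ligand 4 uM added for 1 h, then Hoechst33342 1 uM for 30 min. Colocalization of ligand with Cy5 quantified by Pearson r from confocal images.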

## C(=C\c1ccc2ccccc2[n+]1CCCCCCCC[n+]1c(/C=C/c2ccc(N3CCCCC3)cc2)ccc2ccccc21)/c1ccc(N2CCCCC2)cc1.[I-].[I-]
[1]
  Drug uptake: Not Active
HCT-116 [2]
  Activity: Active
HCT-116 [3]
  Activity: Active
HCT-116 [4]
  Activity: Active
HCT-116 [5]
  Activity: Active
HCT-116 [6]
  Activity: Active
HCT-116 [7]
  Activity: Active
HCT-116 [8]
  Activity: Active
Quadruplex DNA [9]
  Activity: Active
DNA
  Activity: inactive
Quadruplex DNA [10]
  Activity: Active
Quadruplex DNA [11]
  ΔTm: 3.6 °C
Quadruplex DNA [12]
  ΔTm: 3.6 °C
Quadruplex DNA [13]
  ΔTm: 3.6 °C
[14]
  Drug uptake: Not Active
[15]
  Drug uptake: Not Active
HCT-116 [16]
  Activity: 66.01%
HCT-116 [17]
  Activity: Active
HCT-116 [18]
  inhibition (INH): 40%
[19]
  Activity: Non-Toxic
HCT-116 [20]
  Activity: Active
[21]
  Activity: Non-Toxic
[22]
  Activity: Non-Toxic
[23]
  Activity: Non-Toxic
[24]
  Activity: Non-Toxic
[25]
  Activity: Non-Toxic
[26]
  Drug uptake: Not Active
